Assay results reported in ChEMBL document CHEMBL1123012, “Ellipticine derivatives with an affinity to the estrogen receptor, an approach to develop intercalating drugs with a specific effect on the hormone-dependent breast cancer” (J Med Chem, 1985).

What was measured:
L1210 [1] = experiment: Lethal concentration required to reduce cloning efficiency of L1210 cell line to a factor of 0.37 after 24 hour exposure; format: cell-based; settings: mouse, l1210, 24 h
L1210 [2] = experiment: The effective dose against L1210 cell growth; format: functional; settings: Mus musculus, read-out: ED50 (the source's name)
How it was run: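 Exponentially growing L1210 cells (1 × 10^5/mL) in RPMI 1640 with 10% fetal calf serum, penicillin, streptomycin and 60 µM β-mercaptoethanol. Exposed to a range of drug concentrations in nonagitated suspension for 24 h at 37 °C, 5% CO2. Cells counted electronically; duplicate treated cultures compared with triplicate untreated controls. ED50 taken from percent inhibition plotted against log concentration.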

Calf thymus DNA = experiment: Inhibitory concentration against ethidium bromide binding to DNA; format: nucleic-acid assay; settings: Bos taurus
How it was run: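 Fluorometric competition with ethidium bromide bound to sonicated calf thymus DNA, 20 °C, 0.02 M sodium acetate pH 5.5. Final DNA 2.5 × 10^-6 M (base pairs), ethidium 5 × 10^-6 M; competitor added in portions. Excitation 546 nm, emission 590 nm. Bound ethidium per base pair plotted vs rf (competitor/DNA bp). rf50 taken at 50% displacement of bound ethidium.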

SMILES | Co (L1210 [1]) | EC50 (L1210 [2]) | rf50 (Calf thymus DNA)
Cc1c2cc[n+](CC(=O)NCCCCCNCCOc3ccc(/C(=C(/Cl)c4ccccc4)c4ccccc4)cc3)cc2c(C)c2c1[nH]c1ccc(O)cc12.[Cl-] | > 10 µM | 4 µM | 0.32
COc1ccc2[nH]c3c(C)c4cc[n+](CC(=O)NCCCCCNCCOc5ccc(/C(=C(/Cl)c6ccccc6)c6ccccc6)cc5)cc4c(C)c3c2c1 | – | – | 0.86
CCN(CC)CCOc1ccc(/C(=C(/Cl)c2ccccc2)c2ccccc2)cc1 | – | – | 20
COc1ccc2[nH]c3c(C)c4cc[n+](CC(=O)N(CCCCCN)CCOc5ccc(/C(=C(/Cl)c6ccccc6)c6ccccc6)cc5)cc4c(C)c3c2c1.[Cl-] | 9 µM | 5 µM | 0.7
COc1ccc2[nH]c3c(C)c4cc[n+](CC(=O)NCCCCCN(CCOc5ccc(/C(=C(/Cl)c6ccccc6)c6ccccc6)cc5)C(=O)C[n+]5ccc6c(C)c7[nH]c8ccc(OC)cc8c7c(C)c6c5)cc4c(C)c3c2c1 | – | – | 10
Cc1c2cc[n+](CCNC(=O)CC3(C)CC[C@H]4[C@@H]5CCc6cc(O)ccc6[C@H]5CC[C@@]43C)cc2c(C)c2c1[nH]c1ccccc12.[Br-] (stereo partly specified) | 0.15 µM | 0.5 µM | 1.5
CCN(CC)CCOc1ccc(/C(=C(\Cl)c2ccccc2)c2ccccc2)cc1 | – | – | 20
Cc1c2cc[n+](CC(=O)NCCCCCN(CCOc3ccc(/C(=C(/Cl)c4ccccc4)c4ccccc4)cc3)C(=O)C[n+]3ccc4c(C)c5[nH]c6ccc(O)cc6c5c(C)c4c3)cc2c(C)c2c1[nH]c1ccc(O)cc12.[Cl-].[Cl-] | > 10 µM | 4 µM | 4.8
